# Laboratory results as given in publication PMC8919593 (Journal of neuroscience research, 2021).
# Columns and labels:
# [1] = system: primary mouse microglia; experiment: Microglia-neuron coculture assay of neuronal phagocytosis; format: cell-based; conditions: 1 μM inhibitor, without IFNγ treatment; 24 hr coculture; Figure 5e
# [2] = system: ERK1; conditions: read-out: IC50 for ERK1; ref Morris et al., 2013; cited from earlier work
# [3] = system: ERK2; conditions: read-out: IC50 for ERK2; ref Morris et al., 2013; cited from earlier work
# [4] = system: primary mouse microglia; experiment: qRT-PCR of homeostatic and DAM genes in primary microglia; format: cell-based; conditions: dose ranges between 4 and 50 nM, IFNγ-stimulated conditions; Figure S6
# How it was run: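 Mouse brain microglia were purified by CD11b+ MACS selection, plated on poly-L-lysine and cultured at 37°C. After 24 hr, half the medium was replaced and the ERK1/2 inhibitor added. Cells were preincubated 1 hr, then stimulated with 1 ng/ml IFNγ for 24 hr, matching the NanoString culture conditions. RNA was isolated and checked for concentration and purity by spectrophotometry before qRT-PCR.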
# [5] = system: primary mouse microglia; experiment: Flow cytometric assay of microglial viability; format: cell-based; conditions: 1 μM inhibitor, with or without 1 ng/ml IFNγ, 24 hr; Figure S2
smiles,measurement,setting,value
O=C(Nc1ccc2[nH]nc(-c3ccncc3)c2c1)[C@@H]1CCN(CC(=O)N2CCN(c3ccc(-c4ncccn4)cc3)CC2)C1 [SCH772984],microglial phagocytosis of N2a cells,[1],significantly reduced microglial phagocytosis of N2a cells
same,IC50,[2],4 nM
same,IC50,[3],1 nM
same,gene expression of Ptgs2 (pro-inflammatory DAM gene),[4],inhibited gene expression of Ptgs2
same,cell health and viability of microglia,[5],minimally impacted cell health and viability
